Measurements taken from ChEMBL document CHEMBL3853361 (ACS Med Chem Lett, 2016).
Activity calls are given as the source filed them. No cut-off for these calls is given here.

Legend:
[1] = Drug level in DMEM treated with dabrafenib at 200 uM measured after irradiation of 1130 W/m2 UV-light for 15 mins by HPLC analysis; format: physicochemical; conditions: 0.25 h
Method in brief: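 Parent drug dissolved in DMEM cell culture medium, irradiated at 1130 W/m2, then analysed by HPLC. Peak areas converted to concentrations with calibration curves (n = 4).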

[2] = test system: SK-MEL-28; assay: Cytotoxicity against human SK-MEL-28 cells harboring BRAF V600E mutant at >30000 nM measured after 48 hrs by resazurin assay
[3] = Drug level in DMEM treated with dabrafenib at 200 uM measured after irradiation of 226 W/m2 UV-light for 5 mins by HPLC analysis; format: physicochemical
[4] = Drug level assessed as compound formation in DMEM using 200 uM dabrafenib measured after daylight exposure for 1 day by HPLC analysis; format: physicochemical; conditions: 24 h
[5] = Photostability of the compound in DMSO assessed as photolysis at 200 uM measured after irradiation of 1130 W/m2 UV-light for 15 mins by HPLC analysis; format: physicochemical; conditions: 0.25 h
[6] = test system: SK-MEL-28; assay: Growth inhibition of human SK-MEL-28 cells harboring BRAF V600E mutant preincubated for 1 hr followed by irradiation of 1.13 kW/m2 UV-light for 5 mins measured after 48 hrs resazurin assay; format: functional, cell-based
Method in brief: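 SKMEL28 cells incubated 1 h with compound, then irradiated at 365 nm (1.13 kW/m2) for 5 min; growth measured 48 h after compound addition. GI50, TGI and LC50 taken from dose–response curves; n = 4, standard deviation shown.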

[7] = test system: SK-MEL-28; assay: Cytostatic activity in human SK-MEL-28 cells harboring BRAF V600E mutant at 10 and 30000 nM measured after 48 hrs resazurin assay
[8] = Drug uptake in nucleus of human SK-MEL-28 cells at 100 uM by DAPI-staining based fluorescence microscopic analysis; format: ADME, cell-based; conditions: sk-mel-28, 100 µM
Method in brief: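 SKMEL28 cells incubated with compound at 100 µM and imaged for green autofluorescence by fluorescence microscopy at 60×. Nuclei counterstained with 1 µg/mL DAPI.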

[9] = target: Serine/threonine-protein kinase B-raf (Homo sapiens, UniProt P15056, V600E); assay: Inhibition of recombinant human N-terminal GST-6His tagged BRAF V600E mutant (417 to 766 residues) expressed in baculovirus infected Sf9 cells preincubated with substrate followed by protein and ATP addition measured after 60 mins by scintillation counter method
[10] = Drug level assessed as compound formation in DMSO using 200 uM dabrafenib measured after daylight exposure for 1 day by HPLC analysis; format: physicochemical; conditions: 24 h
[11] = Antiproliferative activity against human SK-MEL-28 cells harboring BRAF V600E mutant assessed as concentration required for total growth inhibition measured after 48 hrs resazurin assay; format: functional; conditions: SK-MEL-28, 48 h
Method in brief: (§1)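 SKMEL28 melanoma cells (BRAF V600E-dependent) exposed to a range of compound concentrations, no UV; growth measured after 48 h incubation. Dose–response curves give GI50, TGI (concentration giving total growth inhibition) and LC50; n = 4, error bars standard deviation.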

[12] = Drug level in human SK-MEL-28 cells treated with dabrafenib at 100 uM followed by UV-light irradiation by DAPI-staining based fluorescence microscopic analysis; format: ADME, cell-based; conditions: sk-mel-28, 100 µM
Method in brief: (§2)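 Fluorescence microscopy of SKMEL28 cells seeded in wells. Cells incubated with parent drug, then exposed to rising doses of 365 nm UV; green autofluorescence of the photoproduct imaged at 10× per well. Nuclei counterstained with 1 µg/mL DAPI. Controls: cells without compound given the highest UV dose.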

[13] = Drug level in DPBS treated with dabrafenib at 200 uM measured after irradiation of 1130 W/m2 UV-light for 15 mins by HPLC analysis; format: physicochemical; conditions: 0.25 h
[14] = Half life of the compound in DPBS at 200 uM measured after irradiation of 1130 W/m2 UV-light for 15 mins by HPLC analysis; format: physicochemical; conditions: DPBS solution under UV irradiation
[15] = Photostability of the compound in DMSO at 200 uM measured after irradiation of 226 W/m2 UV-light for 5 mins by HPLC analysis; format: physicochemical
[16] = Half life of the compound in DMSO at 200 uM measured after irradiation of 1130 W/m2 UV-light for 15 mins by HPLC analysis; format: physicochemical; conditions: DMSO solution under UV irradiation
[17] = Photostability of the compound in DMSO at 200 uM measured after daylight exposure for 1 day by HPLC analysis; format: physicochemical; conditions: 24 h
[18] = Stability of the compound in DMSO assessed as thermal decomposition at 200 uM incubated in dark for 1 day by HPLC analysis; format: physicochemical; conditions: 24 h
[19] = Drug metabolism in human SK-MEL-28 cells assessed as photo-induced N-(5-amino-2-tert-butyl)-11-fluorbenzol[f]thiazol-[4,5-h]-quinazolin-10-yl)-2,6-difluorbenzolsulfonamide formation at 100 uM followed by UV-light irradiation by DAPI-staining based fluorescence microscopic analysis; format: ADME, cell-based; conditions: sk-mel-28, 100 µM; method in brief: as §2
[20] = Half life of the compound in DMSO at 200 uM measured after irradiation of 1130 W/m2 W/m2 UV-light for 5 mins by HPLC analysis; format: physicochemical; conditions: DMSO solution under UV irradiation
[21] = Half life of the compound in DMSO at 200 uM measured after irradiation of 226 W/m2 UV-light for 5 mins by HPLC analysis; format: physicochemical; conditions: DMSO solution under UV irradiation
[22] = Stability of the compound in DMEM assessed as thermal decomposition at 200 uM incubated in dark for 1 day by HPLC analysis; format: physicochemical; conditions: 24 h
[23] = test system: SK-MEL-28; assay: Growth inhibition of human SK-MEL-28 cells harboring BRAF V600E mutant measured after 48 hrs resazurin assay; format: functional, cell-based; method in brief: as §1
[24] = Photostability of the compound in DMEM at 200 and 1100 uM measured after daylight exposure for 1 day by HPLC analysis; format: physicochemical; conditions: 24 h
[25] = test system: SK-MEL-28; assay: Cytostatic activity in human SK-MEL-28 cells harboring BRAF V600E mutant at 1 and 30 uM measured after 48 hrs resazurin assay; format: functional, cell-based

Sequence of Serine/threonine-protein kinase B-raf (P15056 2-766 V600E limits assumed): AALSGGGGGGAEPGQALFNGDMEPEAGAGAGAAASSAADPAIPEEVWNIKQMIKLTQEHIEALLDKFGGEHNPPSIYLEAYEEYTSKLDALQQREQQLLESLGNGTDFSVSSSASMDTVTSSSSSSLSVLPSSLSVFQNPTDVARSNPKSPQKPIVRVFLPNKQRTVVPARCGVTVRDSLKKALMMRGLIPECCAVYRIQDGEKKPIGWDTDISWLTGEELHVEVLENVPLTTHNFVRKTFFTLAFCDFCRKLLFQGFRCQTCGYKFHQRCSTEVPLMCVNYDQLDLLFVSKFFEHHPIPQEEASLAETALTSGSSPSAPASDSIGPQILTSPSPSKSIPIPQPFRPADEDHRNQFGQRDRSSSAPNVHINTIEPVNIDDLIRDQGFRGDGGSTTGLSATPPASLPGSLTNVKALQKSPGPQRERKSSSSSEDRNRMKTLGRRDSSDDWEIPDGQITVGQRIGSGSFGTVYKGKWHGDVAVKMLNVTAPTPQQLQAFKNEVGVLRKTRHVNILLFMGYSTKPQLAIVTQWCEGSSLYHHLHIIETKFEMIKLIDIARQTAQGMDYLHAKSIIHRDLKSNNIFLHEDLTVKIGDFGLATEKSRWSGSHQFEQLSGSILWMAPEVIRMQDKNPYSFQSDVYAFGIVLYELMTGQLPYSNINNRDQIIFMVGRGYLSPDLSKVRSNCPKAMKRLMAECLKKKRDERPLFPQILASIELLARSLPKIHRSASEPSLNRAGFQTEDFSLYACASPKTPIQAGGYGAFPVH

CC(C)(C)c1nc2c(s1)c1nc(N)ncc1c1ccc(NS(=O)(=O)c3c(F)cccc3F)c(F)c12
Drug metabolism [1]: Metabolite_Detected
Activity [2]: Active
Drug metabolism [3]: Metabolite_Detected
Drug metabolism [4]: Metabolite_Detected
Stability [5]: Unstable
growth inhibition (GI) [6]: Active
Activity [7]: Active
Drug uptake [8]: Active
IC50 [9]: 0.28 µM
Drug metabolism [10]: Metabolite_Detected
TGI [11]: 8.9 µM
Drug metabolism [12]: Metabolite_Detected
Drug metabolism [13]: Metabolite_Detected

CC(C)(C)c1nc(-c2cccc(NS(=O)(=O)c3c(F)cccc3F)c2F)c(-c2ccnc(N)n2)s1 [DABRAFENIB]
half-life at 200 µM [14]: 145 s
Stability [15]: Unstable
half-life at 200 µM [16]: 19.5 s
Stability [17]: Unstable
Stability [18]: Stable
growth inhibition (GI) [6]: Active
Drug metabolism [19]: Metabolite_Detected
half-life at 200 µM [20]: 19.5 s
half-life at 200 µM [21]: 65 s
Stability [22]: Stable
growth inhibition (GI) [23]: Active
Stability [24]: Unstable
Activity [25]: Active

CCCS(=O)(=O)Nc1ccc(F)c(C(=O)c2c[nH]c3ncc(-c4ccc(Cl)cc4)cc23)c1F [VEMURAFENIB]
growth inhibition (GI) [6]: Active
TGI [11]: 2 µM
